Data reported in ChEMBL document CHEMBL1157305, “Serotonergic activity-guided phytochemical investigation of the roots of Angelica sinensis” (J Nat Prod, 2006).

Experiments:
[1] = biological target: T1, 5-hydroxytryptamine receptor 7 (Homo sapiens, UniProt P34969); experiment: Displacement of [3H]LSD from human recombinant 5HT7 receptor expressed in CHO cells at 100 uM by liquid scintillation counting relative to control; type: cell-based
How it was run: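 Membranes from confluent human 5-HT7-transfected CHO cells were lysed in hypotonic buffer at 4 °C and homogenized in TEM buffer. Protein was measured by Lowry. Binding used [3H]LSD (5 nM) in 75 mM Tris-HCl, 1.25 mM MgCl2, 1 mM EDTA, pH 7.4, for 1 h at 37 °C. Samples were filtered on PEI-presoaked filters and counted by liquid scintillation. Nonspecific binding was defined with 250 nM 5-HT.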

[2] = biological target: T1, 5-hydroxytryptamine receptor 7; experiment: Displacement of [3H]LSD from human recombinant 5HT7 receptor expressed in CHO cells by liquid scintillation counting; type: cell-based
How it was run: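 Membranes from confluent CHO cells stably carrying human 5-HT7, grown in Ham's F-12 with 10% FBS. Cells lysed in hypotonic Tris/MgCl2/EDTA buffer at 4 °C, and membranes washed in TEM buffer. Incubated with 5 nM [3H]LSD for 1 h at 37 °C in 75 mM Tris-HCl, 1.25 mM MgCl2, 1 mM EDTA, pH 7.4. Filtered, then counted by scintillation. Nonspecific binding defined with 250 nM 5-HT. IC50 is the concentration giving 50% inhibition of binding.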

T1 sequence (P34969 whole entry): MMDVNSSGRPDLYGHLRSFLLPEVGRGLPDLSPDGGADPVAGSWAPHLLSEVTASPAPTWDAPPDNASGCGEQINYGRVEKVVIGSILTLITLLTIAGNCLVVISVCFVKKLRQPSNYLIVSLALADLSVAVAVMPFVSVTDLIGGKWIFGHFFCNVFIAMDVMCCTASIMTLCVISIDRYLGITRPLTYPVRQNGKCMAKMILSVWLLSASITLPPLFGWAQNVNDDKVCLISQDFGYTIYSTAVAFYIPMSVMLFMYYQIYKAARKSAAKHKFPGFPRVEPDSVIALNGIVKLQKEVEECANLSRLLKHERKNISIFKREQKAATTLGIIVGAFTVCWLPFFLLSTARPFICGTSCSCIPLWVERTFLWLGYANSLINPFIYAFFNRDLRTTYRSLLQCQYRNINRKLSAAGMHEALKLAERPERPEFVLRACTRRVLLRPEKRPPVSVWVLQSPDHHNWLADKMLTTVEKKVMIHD

Compound | inhibition [1] [%] | IC50 [2] [µM]
COc1cc(/C=C/C(=O)OCC(O)C(OC)c2ccc(O)c(OC)c2)ccc1O (stereo not given) | 31 | 
CC(C)=CCOc1c2occc2cc2ccc(=O)oc12 | 57 | 
C=C[C@@H](O)C#CC#C[C@@H](O)/C=C\CCCCCCC [FALCARINDIOL] | 61 | 118
CC[C@H](/C=C/[C@@H](C)[C@H]1CC[C@H]2[C@@H]3CC=C4C[C@@H](O)CC[C@]4(C)[C@H]3CC[C@]12C)C(C)C | 0 | 
CCC/C=C1\OC(=O)C2=C1CC[C@@H](O)[C@@H]2O | 0 | 
CCC/C=C1\OC(=O)c2ccccc21 [Z-butylidenephthalide] | 46 | 127
COc1cc(/C=C/C(=O)OCCc2ccc(O)cc2)ccc1O | 71 | 47.6
CCC/C=C1\OC(=O)C2=C1CCC(O)C2OC (stereo not given) | 36 | 
C=C[C@@H](O)C#CC#C[C@@H](O)/C=C\CCCCCCCCOC(C)=O | 49 | 118
COc1cc(/C=C/C(=O)O)ccc1O | 41 | 
COc1cc(C=O)ccc1O | 0 | 
CCCCNS(=O)(=O)c1ccccc1 | 0 | 
CCC/C=C1\OC(=O)C2=C1CCC=C2 | 33 | 
C=C[C@H](O)C#CC#C[C@@H](O)C1OC1CCCCCCC (stereo not given in full) | 36 | 
CCC/C=C1\OC(=O)C2=CC3CCC21[C@]1(OC(=O)c2ccccc21)[C@@H]3CCC (stereo not given in full) | 19 | 
CCC/C=C1\OC(=O)C23C=CCCCC12C1(OC(=O)c2ccccc21)C3CCC (stereo not given) | 24 | 
CCCCCCC/C=C\[C@H](O)C#CC#C[C@@H](O)CC | 5 | 
CCCCCCC/C=C\[C@H](O)C#CC#CC(=O)CCOC | 69 | > 150
CC/C=C\C/C=C\C/C=C\CCCCCCCC(=O)OCC(O)COC(=O)CCCCCCCC/C=C\C/C=C\C=C\CC (stereo not given) | 0 | 
C/C=C(/C)C(=O)OC(C)CCC1OC(=O)c2ccccc21 (stereo not given) | 21 | 
